# Screening results from PubChem BioAssay.
# TAAR1 antag = human TAAR1 antagonists, primary screen, Fluo-8 calcium fluorescence, CHO RD-HGA16 cells | antagonist | inhibition, % at 3 µM | 360,000 compounds, 1.5% hits | AID 624466, 2012;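 active = inhibition above a per-plate cutoff, the mean inhibition of test compounds on that plate plus 3 SD, cut at about 49% in these data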;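 note: 0% = DMSO plus EC80 beta-PEA response and 100% = DMSO alone without agonist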
# Target sequence (Q96RJ0 whole entry, looked up): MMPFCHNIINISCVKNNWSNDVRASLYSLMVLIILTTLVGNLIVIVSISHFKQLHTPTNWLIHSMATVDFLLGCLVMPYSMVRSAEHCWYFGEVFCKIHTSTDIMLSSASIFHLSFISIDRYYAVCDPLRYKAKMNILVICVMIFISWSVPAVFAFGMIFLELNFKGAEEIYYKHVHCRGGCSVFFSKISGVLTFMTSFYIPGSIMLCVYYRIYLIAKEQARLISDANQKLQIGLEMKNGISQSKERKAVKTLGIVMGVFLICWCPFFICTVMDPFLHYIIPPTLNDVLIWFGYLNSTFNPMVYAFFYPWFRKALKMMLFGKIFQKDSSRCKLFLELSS
#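 Assay system: RD-HGA16 CHO cells with stable hTAAR1 and Gα16 / Reagent: EC80 β-phenethylamine stimulus / Doses: 3 µM, single point / Timing: dye loading 75 min at 37 °C, then 30 min room temperature / Measured by: Fluo-8 intracellular calcium dye fluorescence, real-time kinetic reads / Controls: vehicle wells and EC80 agonist wells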
# TAAR1 agonist = human TAAR1 agonists, primary screen, Fluo-8 calcium fluorescence, CHO RD-HGA16 cells; vehicle wells 0%, saturating PEA agonist 100%; activation, % at 3 µM; Trace amine-associated receptor 1 (Homo sapiens), Q96RJ0; 360,000 compounds, 0.99% hits;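 active = activation above the mean activation of all test compounds in the run plus 3 SD, cut at about 38% in these data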
#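 Test system: RD-HGA16 (CHO) cells co-expressing Gα16 and hTAAR1; dosing: one-point dosing at 3 µM (nominal); timing: 17-24 h seeding, 75 min 37 °C dye, 30 min RT; signal: kinetic Fluo-8 calcium fluorescence; read-out basis: % activation relative to PEA EC100 response; controls: DMSO and PEA EC100; replicates: n 1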
# V1aR counter = agonists of human V1a receptor, primary screen, counter-screen for OXTR agonist project, fluorescence, CHO-V1R cells. Vasopressin V1a receptor (Homo sapiens), P37288. Fluo-8 calcium fluorescence, agonist mode; 0% DMSO, 100% 3 nM vasopressin. activation, % at 3 µM. 320,000 compounds, 0.25% hits;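 active = activation above the mean activation of all tested compounds plus 3 SD, per screening run, cut at about 20% in these data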;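 note: signal is peak over basal fluorescence ratio across a 100 second FLIPR read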
# OXTR potentiator = human OXTR potentiators, primary screen, fluorescence, CHO-OTR cells, Fluo-8 calcium; Fluo-8 calcium fluorescence, potentiator mode; 0% = oxytocin EC15, 100% = EC100; AID 2445, 2010; activation, % at 3 µM; 320,000 compounds, 0.061% hits;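 active = activation above that plate's cutoff, the mean activation of tested compounds plus 3 SD, cut at about 6.6% in these data, passing the limit was not always enough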;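 note: 100% uses oxytocin at 75 nM as the full agonist control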
#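 Dosing: Single dose, 3.0 µM nominal final compound concentration | Material: Human OTR in CHO cells | Technique: Kinetic Fluo-8 calcium fluorescence | Benchmarks: EC15 oxytocin alone as 0%, 75 nM oxytocin as 100% | Probe or stimulus: Oxytocin at about EC15, sub-maximal agonist stimulus | Incubation: Compound 6 min at room temperature before oxytocin, 100 s read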
# OXTR ag = human OXTR agonists, primary screen, fluorescence, CHO-OTR cells, Fluo-8 calcium; activation, % at 3 µM; Fluo-8 calcium fluorescence; normalized: DMSO 0%, oxytocin 100%; Oxytocin receptor (Homo sapiens), P30559; 320,000 compounds, 0.32% hits;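 active = activation above the mean of all tested compounds plus 3 SD, cutoff set per screening run, cut at about 20% in these data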;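 note: peak over basal fluorescence ratio from a 100 s FLIPR kinetic read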
# Numbers without * were called inactive; x = no result given. Most compounds without a hit are left out; they make up all but 2.3% or so of the library.
SMILES,TAAR1 antag,TAAR1 agonist,V1aR counter,OXTR potentiator,OXTR ag
NC(=O)C1CCN(C(=O)c2ccc3nc(-c4ccccc4)c(-c4ccccc4)nc3c2)CC1,6,2,9,1,0
O=C(O)/C=C/C(=O)Nc1cc(F)ccc1F,-12,1,0,-4,0
OC1(c2ccc(OC(F)F)cc2)CSC(=Nc2cccnc2)N1Cc1ccco1 (stereo not drawn),57*,10,x,x,x
Cc1nc(C)c(-c2ccc(SCC(=O)Nc3cccc(Cl)c3)nn2)s1,52*,8,13,-16,11
CC(C(=O)Nc1ccncc1)(c1ccccc1)c1ccccc1,8,9,1,8,-1
COc1ccc(-n2sc3ccc(F)cc3c2=O)cc1,45,50*,10,-5,12
OC(c1ccccc1)C(NCc1ccccc1)c1ccccc1 (stereo not drawn),-5,3,x,x,x
CC12CCC(=O)C=C1CCC1C2CCC2(C)C(c3csc(N)n3)CCC12 (stereo not drawn),51*,23,x,x,x
Cc1ccccc1C1c2[nH]c3ccccc3c2C[C@H]2C(=O)N(c3ccccc3C(=O)NCCN3CCOCC3)C(=O)N12 (stereo partly drawn),50*,9,3,-9,4
Cc1ccc(C2=NOC(C)(c3nnc(-c4cccc(Cl)c4)o3)C2)cc1 (stereo not drawn),5,2,1,-2,-1
CCN(c1ccccc1)S(=O)(=O)c1ccc(OC)c(NC(=O)C2CC(=O)N(Cc3ccccc3)C2)c1 (stereo not drawn),35,8,2,-3,0
CC(=O)N1CCN(S(=O)(=O)c2cccc(C(=O)NCCc3ccc(Cl)cc3)c2)CC1,-28,4,-1,-1,0
O=C1OC2(c3ccccc31)c1cc(I)c(O)c(I)c1Oc1c2cc(I)c(O)c1I,x,x,659*,-26,670*
CCN1CCN(S(=O)(=O)c2ccc(Cl)c(C(=O)N(C)CC(=O)Nc3c(C)cccc3C)c2)CC1,-26,3,x,x,x
COc1ccccc1C(=O)NCCN=C1NS(=O)(=O)c2ccccc21,-15,3,2,-2,1
O=C(COC(=O)c1cc(=O)[nH]c2ccccc12)Nc1nc(-c2ccccc2)cs1,50*,7,2,11,0
CCOC(=O)Cc1ccc(Nc2nc(NCc3ccccc3)nc3ccsc23)cc1,72*,2,x,x,x
COc1ccc(CCN(C)C(=O)c2cc(-c3ccccc3)nc3ccccc23)cc1OC,13,3,x,x,x
CCOc1ccc(N=C2NC(=O)S/C2=C\c2ccc(N(C)C)cc2)cc1,57*,24,13,-11,3
COC(=O)[C@]1(Cc2ccccc2)N[C@H](CN(C)C(=O)c2ccc(C(C)(C)C)cc2)[C@@H]2C(=O)N(Cc3ccccc3)C(=O)[C@@H]21,-14,1,2,-2,3
COC(=O)c1ccccc1NC(=S)NC(=O)COc1ccccc1,-1,21,2,-2,1
CCOc1ccc(/C=C2/SC(=O)NC2=S)cc1,10,-2,5,-6,4
CC(=O)c1cccc(NC(=O)c2ccoc2C)c1,7,6,1,-2,0
O=C(NCCc1ccccn1)C(F)(F)C(F)(F)C(F)(F)C(F)(F)C(F)(F)C(F)(F)C(F)(F)C(F)F,-1,41*,0,1,0
O=C(NC(=S)N1CCN(c2ccccc2)CC1)c1ccc(S(=O)(=O)N2CCOCC2)cc1,-19,-2,-1,4,4
SMILES,TAAR1 antag,TAAR1 agonist,V1aR counter,OXTR potentiator,OXTR ag
CCc1cccc(OCC(=O)N(C)CC(=O)Nc2cccc(F)c2)c1,-10,0,0,-2,1
CCn1cc(CCCC(=O)NCc2cccc(OC)c2)c2ccccc21,-13,-2,x,x,x
N#Cc1ccc(NCC(=O)Nc2ccc(S(=O)(=O)N3CCCCC3)cc2)cc1,21,39*,11,-5,7
CS(=O)(=O)c1ccc(NC(=O)c2cc3c(cc2Cl)N2CCCCCC2=NS3(=O)=O)cc1,11,3,x,x,x
CCCOc1ccc(C(=O)OCC(=O)NCCc2ccc(OCC)c(OCC)c2)cc1OC,-34,0,0,2,-2
CCOC(=O)C1CCCN(C(=O)c2ccc(-c3ccc([N+](=O)[O-])cc3)o2)C1 (stereo not drawn),37,49*,-1,-7,-3
